Experimental data published in ChEMBL document CHEMBL1932986, “Synthesis and in vitro antimycobacterial activity of compounds derived from (R)- and (S)-2-amino-1-butanol - The crucial role of the configuration” (Eur J Med Chem, 2012).
≈ marks a conversion by molar mass, not a printed value. Calls of active or inactive are those of the source. The calls are words filed in the database; no cut-off is given here.

Tests used:
Penicillium chrysogenum [1] = experiment: Antifungal activity against Penicillium chrysogenum CECT 2802 at 2 mg/ml after 72 hrs by agar diffusion test; type: functional, organism-based
Outline: (§1)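 Agar diffusion: yeasts grown on yeast peptone dextrose agar and fungi on potato dextrose agar. Wells are filled with […] of compound solution in DMSO at various concentrations, and the clear-zone diameter is measured. Bracketed values give the lowest concentration (mg/ml) that produces a zone >11 mm. A first screen is run at 50 mg/ml.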

Saccharomyces cerevisiae [2] = experiment: Antifungal activity against Saccharomyces cerevisiae ATCC 9763 at 2 mg/ml after 72 hrs by agar diffusion test; type: functional, organism-based; outline: as §1
Candida tropicalis [3] = experiment: Antifungal activity against Candida tropicalis ATCC 20336 at 2 mg/ml after 72 hrs by agar diffusion test; type: functional, organism-based; outline: as §1
Escherichia coli [4] = experiment: Antibacterial activity against Escherichia coli ATCC 8739 at 2 mg/ml after 24 hrs by agar diffusion test; type: functional, organism-based
Outline: (§2)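 Agar diffusion: wells in agar filled with […] DMSO solution of compound at various concentrations; diameter of clear zone around application point measured. Bacteria grown 24 h at 37 °C on nutrient agar. Compounds first screened at 50 mg/ml; those active then tested at lower concentrations. Bracketed value = lowest concentration (mg/ml) giving zone >11 mm, reported only if activity retained at ≤1.25 mg/ml.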

Micrococcus luteus [5] = experiment: Antibacterial activity against Micrococcus luteus ATCC 9631 at 2 mg/ml after 24 hrs by agar diffusion test; type: functional, organism-based; outline: as §2
Micrococcus luteus [6] = experiment: Antibacterial activity against Sarcina lutea ATCC 9341 at 2 mg/ml after 24 hrs by agar diffusion test; type: functional, organism-based; outline: as §2
Staphylococcus aureus [7] = experiment: Antibacterial activity against Staphylococcus aureus NRRL B 313 at 2 mg/ml after 24 hrs by agar diffusion test; type: functional, organism-based
Outline: (§3)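 Agar diffusion: bacteria grown 24 h at 37 °C on nutrient agar. Wells in the agar are filled with […] of compound solution in DMSO at various concentrations. The diameter of the clear zone around the application point is measured. Bracketed values give the lowest concentration (mg/ml) that produces a zone >11 mm. A first screen is run at 50 mg/ml.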

Acinetobacter johnsonii [8] = experiment: Antibacterial activity against Acinetobacter johnsonii ATCC 17909 at 2 mg/ml after 24 hrs by agar diffusion test; type: functional; outline: as §2
Bacillus cereus [9] = experiment: Antibacterial activity against Bacillus cereus ATCC 11778 at 2 mg/ml after 24 hrs by agar diffusion test; type: functional, organism-based; outline: as §2
Bacillus mycoides [10] = experiment: Antibacterial activity against Bacillus mycoides DSMZ 274 at 2 mg/ml after 24 hrs by agar diffusion test; type: functional, organism-based; outline: as §2
Priestia megaterium [11] = experiment: Antibacterial activity against Bacillus megaterium NRRL 1353895 at 2 mg/ml after 24 hrs by agar diffusion test; type: functional, organism-based; outline: as §2
Bacillus [12] = experiment: Antibacterial activity against Bacillus idosus B 241 at 2 mg/ml after 24 hrs by agar diffusion test; type: functional, organism-based; outline: as §2
Bacillus subtilis [13] = experiment: Antibacterial activity against Bacillus subtilis ATCC 6633 at 2 mg/ml after 24 hrs by agar diffusion test; type: functional, organism-based; outline: as §2
Bacillus subtilis [14] = experiment: Antibacterial activity against Bacillus subtilis ATCC 6633 assessed as concentration required to produce >11 mm of zone of inhibition after 24 hrs by agar diffusion test; type: functional; outline: as §2
Bacillus [15] = experiment: Antibacterial activity against Bacillus idosus B 241 assessed as concentration required to produce >11 mm of zone of inhibition after 24 hrs by agar diffusion test; type: functional; outline: as §2
Priestia megaterium [16] = experiment: Antibacterial activity against Bacillus megaterium NRRL 1353895 assessed as concentration required to produce >11 mm of zone of inhibition after 24 hrs by agar diffusion test; type: functional; outline: as §2
Bacillus mycoides [17] = experiment: Antibacterial activity against Bacillus mycoides DSMZ 274 assessed as concentration required to produce >11 mm of zone of inhibition after 24 hrs by agar diffusion test; type: functional; outline: as §2
Bacillus cereus [18] = experiment: Antibacterial activity against Bacillus cereus ATCC 11778 assessed as concentration required to produce >11 mm of zone of inhibition after 24 hrs by agar diffusion test; type: functional; outline: as §2
Acinetobacter johnsonii [19] = experiment: Antibacterial activity against Acinetobacter johnsonii ATCC 17909 assessed as concentration required to produce >11 mm of zone of inhibition after 24 hrs by agar diffusion test; type: functional; outline: as §2
[20] = tested on: Mycobacterium tuberculosis; experiment: Antimycobacterial activity against Mycobacterium tuberculosis H37Rv after 45 days; type: functional
Outline: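 Canetti proportion method. Compound in DMSO is added to Löwenstein–Jensen egg medium before coagulation (30 min, 85 °C), tested at three levels plus a lower one where needed. Tubes are inoculated with H37Rv at 10⁵ cells/ml and incubated 45 days at 37 °C. Colony counts versus drug-free control give percentage inhibition.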

Staphylococcus aureus [21] = experiment: Antibacterial activity against Staphylococcus aureus NRRL B 313 assessed as concentration required to produce >11 mm of zone of inhibition after 24 hrs by agar diffusion test; type: functional; outline: as §3
Escherichia coli [22] = experiment: Antibacterial activity against Escherichia coli ATCC 8739 assessed as concentration required to produce >11 mm of zone of inhibition after 24 hrs by agar diffusion test; type: functional; outline: as §2
Candida tropicalis [23] = experiment: Antifungal activity against Candida tropicalis ATCC 20336 assessed as concentration required to produce >11 mm of zone of inhibition after 72 hrs by agar diffusion test; type: functional; outline: as §1
Saccharomyces cerevisiae [24] = experiment: Antifungal activity against Saccharomyces cerevisiae ATCC 9763 assessed as concentration required to produce >11 mm of zone of inhibition after 72 hrs by agar diffusion test; type: functional; outline: as §1
Bacillus subtilis [25] = experiment: Antibacterial activity against Bacillus subtilis ATCC 6633 at 50 mg/ml after 24 hrs by agar diffusion test; type: functional; outline: as §2
Bacillus [26] = experiment: Antibacterial activity against Bacillus idosus B 241 at 50 mg/ml after 24 hrs by agar diffusion test; type: functional; conditions: B 241, 24 h, read-out: DIZ; outline: as §2
Priestia megaterium [27] = experiment: Antibacterial activity against Bacillus megaterium NRRL 1353895 at 50 mg/ml after 24 hrs by agar diffusion test; type: functional; conditions: NRRL 1353895, 24 h, read-out: DIZ; outline: as §2
Bacillus mycoides [28] = experiment: Antibacterial activity against Bacillus mycoides DSMZ 274 at 50 mg/ml after 24 hrs by agar diffusion test; type: functional; conditions: DSMZ 274, 24 h, read-out: DIZ; outline: as §2
Bacillus cereus [29] = experiment: Antibacterial activity against Bacillus cereus ATCC 11778 at 50 mg/ml after 24 hrs by agar diffusion test; type: functional; conditions: ATCC 11778, 24 h, read-out: DIZ; outline: as §2
Acinetobacter johnsonii [30] = experiment: Antibacterial activity against Acinetobacter johnsonii ATCC 17909 at 50 mg/ml after 24 hrs by agar diffusion test; type: functional; conditions: ATCC 17909, 24 h, read-out: DIZ; outline: as §2
Staphylococcus aureus [31] = experiment: Antibacterial activity against Staphylococcus aureus NRRL B 313 at 50 mg/ml after 24 hrs by agar diffusion test; type: functional; conditions: NRRL B 313, 24 h, read-out: DIZ; outline: as §3
Micrococcus luteus [32] = experiment: Antibacterial activity against Sarcina lutea ATCC 9341 at 50 mg/ml after 24 hrs by agar diffusion test; type: functional; conditions: ATCC 9341, 24 h, read-out: DIZ; outline: as §3
Micrococcus luteus [33] = experiment: Antibacterial activity against Micrococcus luteus ATCC 9631 at 50 mg/ml after 24 hrs by agar diffusion test; type: functional; conditions: ATCC 9631, 24 h, read-out: DIZ; outline: as §2
Escherichia coli [34] = experiment: Antibacterial activity against Escherichia coli ATCC 8739 at 50 mg/ml after 24 hrs by agar diffusion test; type: functional; outline: as §2
Candida tropicalis [35] = experiment: Antifungal activity against Candida tropicalis ATCC 20336 at 50 mg/ml after 72 hrs by agar diffusion test; type: functional; conditions: ATCC 20336, 72 h, read-out: DIZ; outline: as §1
Saccharomyces cerevisiae [36] = experiment: Antifungal activity against Saccharomyces cerevisiae ATCC 9763 at 50 mg/ml after 72 hrs by agar diffusion test; type: functional; conditions: ATCC 9763, 72 h, read-out: DIZ; outline: as §1
Penicillium chrysogenum [37] = experiment: Antifungal activity against Penicillium chrysogenum CECT 2802 at 50 mg/ml after 72 hrs by agar diffusion test; type: functional; outline: as §1
HEK-293T = experiment: Cytotoxicity against human HEK293T cells after 72 hrs by MTT assay; type: cell-based
Outline: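 293T cells in RPMI-1640 with 10% heat-inactivated FCS and 2 mM L-glutamine, 37 °C, 5% CO2. Cells seeded at 3.5 × 10⁵ cells/ml, grown 24 h, then exposed 72 h to DMSO-diluted compounds (final solvent ≤0.5%), ≥8 wells per concentration. MTT added 4 h, formazan dissolved in 5% HCOOH/2-propanol, absorbance read at 580 nm. IC50 obtained by sigmoidal nonlinear regression against untreated control.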

[38] = Selectivity index, ratio of IC50 for human HEK293T cells to MIC for Mycobacterium tuberculosis H37Rv; type: functional, HEK-293T
[39] = Solubility of the compound in deionized water; type: physicochemical
[40] = tested on: Mycobacterium tuberculosis; experiment: Ratio of ethambutol dihydrochloride MIC to compound MIC for Mycobacterium tuberculosis H37Rv; type: functional

CC[C@H](CO)NCc1ccc2c(c1)Cc1ccccc1-2
diameter of the inhibition zone (DIZ) (Penicillium chrysogenum [1]): inactive
diameter of the inhibition zone (DIZ) (Saccharomyces cerevisiae [2]): inactive
diameter of the inhibition zone (DIZ) (Candida tropicalis [3]): inactive
diameter of the inhibition zone (DIZ) (Escherichia coli [4]): inactive
diameter of the inhibition zone (DIZ) (Micrococcus luteus [5]): inactive
diameter of the inhibition zone (DIZ) (Micrococcus luteus [6]): inactive
diameter of the inhibition zone (DIZ) (Staphylococcus aureus [7]): inactive
diameter of the inhibition zone (DIZ) (Acinetobacter johnsonii [8]): inactive
diameter of the inhibition zone (DIZ) (Bacillus cereus [9]): inactive
diameter of the inhibition zone (DIZ) (Bacillus mycoides [10]): inactive
diameter of the inhibition zone (DIZ) (Priestia megaterium [11]): inactive
diameter of the inhibition zone (DIZ) (Bacillus [12]): inactive
diameter of the inhibition zone (DIZ) (Bacillus subtilis [13]): inactive
Activity (Bacillus subtilis [14]): 1.25 mg/mL
Activity (Bacillus [15]): 0.6 mg/mL
Activity (Priestia megaterium [16]): 1.25 mg/mL
Activity (Bacillus mycoides [17]): 1.25 mg/mL
Activity (Bacillus cereus [18]): 1.25 mg/mL
Activity (Acinetobacter johnsonii [19]): 1.25 mg/mL
MIC [20]: 18.7 µM (≈ 5.01 µg/mL)
Activity (Staphylococcus aureus [21]): 1.25 mg/mL
Activity (Escherichia coli [22]): 1.25 mg/mL
Activity (Candida tropicalis [23]): 0.06 mg/mL
Activity (Saccharomyces cerevisiae [24]): 1.25 mg/mL
zone of inhibition at 50000 µg/mL (Bacillus subtilis [25]; ATCC 6633, 24 h, read-out: DIZ): 18 mm
zone of inhibition at 50000 µg/mL (Bacillus [26]): 17 mm
zone of inhibition at 50000 µg/mL (Priestia megaterium [27]): 16 mm
zone of inhibition at 50000 µg/mL (Bacillus mycoides [28]): 20 mm
zone of inhibition at 50000 µg/mL (Bacillus cereus [29]): 16 mm
zone of inhibition at 50000 µg/mL (Acinetobacter johnsonii [30]): 17 mm
zone of inhibition at 50000 µg/mL (Staphylococcus aureus [31]): 17 mm
zone of inhibition at 50000 µg/mL (Micrococcus luteus [32]): 18 mm
zone of inhibition at 50000 µg/mL (Micrococcus luteus [33]): 16 mm
zone of inhibition at 50000 µg/mL (Escherichia coli [34]; ATCC 8739, 24 h, read-out: DIZ): 16 mm
zone of inhibition at 50000 µg/mL (Candida tropicalis [35]): 21 mm
zone of inhibition at 50000 µg/mL (Saccharomyces cerevisiae [36]): 20 mm
zone of inhibition at 50000 µg/mL (Penicillium chrysogenum [37]; CECT 2802, 72 h, read-out: DIZ): 30 mm

CC[C@H](CO)NC(=O)c1ccccc1O
MIC [20]: 0.96 µM (≈ 0.201 µg/mL)
IC50 (HEK-293T): 257 µM
Selectivity Index [38]: 267.7
solubility [39]: 2 mg/mL (≈ 9.56 mM)
Ratio [40]: 5
diameter of the inhibition zone (DIZ) (Bacillus subtilis [25]): inactive
zone of inhibition at 50000 µg/mL (Bacillus [26]): 11 mm
zone of inhibition at 50000 µg/mL (Priestia megaterium [27]): 13 mm
zone of inhibition at 50000 µg/mL (Bacillus mycoides [28]): 12 mm
zone of inhibition at 50000 µg/mL (Bacillus cereus [29]): 11 mm
zone of inhibition at 50000 µg/mL (Acinetobacter johnsonii [30]): 13 mm
zone of inhibition at 50000 µg/mL (Staphylococcus aureus [31]): 11 mm
zone of inhibition at 50000 µg/mL (Micrococcus luteus [32]): 13 mm
zone of inhibition at 50000 µg/mL (Micrococcus luteus [33]): 11 mm
diameter of the inhibition zone (DIZ) (Escherichia coli [34]): inactive
zone of inhibition at 50000 µg/mL (Candida tropicalis [35]): 13 mm
zone of inhibition at 50000 µg/mL (Saccharomyces cerevisiae [36]): 15 mm
diameter of the inhibition zone (DIZ) (Penicillium chrysogenum [37]): inactive
